Test results: ChEMBL document CHEMBL4017487, “Design and Synthesis of γ- and δ-Lactam M1 Positive Allosteric Modulators (PAMs): Convulsion and Cholinergic Toxicity of an M1-Selective PAM with Weak Agonist Activity” (J Med Chem, 2017)
In brackets after ≈: the same amount, converted by molar mass. Activity calls are given as the source filed them. The calls are words filed in the database; no cut-off is given here.

Assays:
[1] = test system: Canis familiaris; experiment: Cholinergic toxicity in dog assessed as salivation at 15 mg/kg, po administered as single dose using spray dried dispersion formulation after 1 hr; format: organism-based, Canis lupus familiaris; settings: in vivo
Outline: (§1)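 Dog single oral dose escalation: 1/sex at 5 mg/kg for each formulation; 1 female at 15 mg/kg. Spray-dried dispersion: 23% drug loading with 0.5% methylcellulose and 100 mM citrate buffer. Clinical signs timed in approximate hours postdose; unbound plasma Cmax.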

[2] = molecular target: T1, Muscarinic acetylcholine receptor M3 (Homo sapiens, UniProt P20309); experiment: Agonist activity at human muscarinic acetylcholine receptor M3 expressed in CHO cells assessed as increase in calcium mobilization incubated for 10 mins by Fluo-8-AM dye based FLIPR assay; format: cell-based
T1 sequence (P20309 whole entry): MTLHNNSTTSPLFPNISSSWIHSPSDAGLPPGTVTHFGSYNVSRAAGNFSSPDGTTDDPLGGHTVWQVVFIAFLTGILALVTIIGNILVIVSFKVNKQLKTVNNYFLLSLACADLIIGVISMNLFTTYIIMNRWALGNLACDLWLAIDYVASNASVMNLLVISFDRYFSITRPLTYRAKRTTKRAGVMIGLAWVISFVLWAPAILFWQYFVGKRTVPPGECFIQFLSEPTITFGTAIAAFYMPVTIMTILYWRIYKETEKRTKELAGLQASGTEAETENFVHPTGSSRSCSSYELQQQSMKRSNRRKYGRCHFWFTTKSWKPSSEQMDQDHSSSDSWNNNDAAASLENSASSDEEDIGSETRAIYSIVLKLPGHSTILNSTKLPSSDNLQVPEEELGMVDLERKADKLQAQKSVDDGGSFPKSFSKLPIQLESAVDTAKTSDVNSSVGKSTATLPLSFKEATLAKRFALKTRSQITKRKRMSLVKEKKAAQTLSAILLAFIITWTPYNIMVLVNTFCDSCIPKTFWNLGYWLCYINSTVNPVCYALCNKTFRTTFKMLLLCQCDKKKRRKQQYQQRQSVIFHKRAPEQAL
Outline: (§2)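 Recombinant functional human M2–M5 assays, each run in agonist and PAM modes at concentrations up to 10 μM.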

[3] = test system: Canis familiaris; experiment: Toxicity in dog assessed as unbound Cmax in plasma required to show convulsions at 15 mg/kg, po administered as single dose using spray dried dispersion formulation; format: organism-based, Canis lupus familiaris; settings: in vivo
[4] = test system: Canis familiaris; experiment: Unbound AUC (0 to 24 hrs) in dog plasma at 5 mg/kg, po administered as single dose using hydroxypropyl cellulose/docusate sodium formulation; format: ADME, organism-based, Canis lupus familiaris; settings: in vivo
Outline: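 Dogs given a single oral 5 mg/kg dose as a nanosuspension (hydroxypropyl cellulose SL, 0.05% docusate sodium in purified water), 1/sex. Unbound plasma Cmax and AUC determined, with clinical signs monitored at approximate hours postdose.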

[5] = molecular target: T2, Muscarinic acetylcholine receptor M1 (Homo sapiens, UniProt P11229); experiment: Agonist activity at human muscarinic acetylcholine receptor M1 expressed in CHO cells assessed as increase in calcium mobilization incubated for 10 mins by Fluo-8-AM dye based FLIPR assay; format: cell-based
T2 sequence (P11229 whole entry): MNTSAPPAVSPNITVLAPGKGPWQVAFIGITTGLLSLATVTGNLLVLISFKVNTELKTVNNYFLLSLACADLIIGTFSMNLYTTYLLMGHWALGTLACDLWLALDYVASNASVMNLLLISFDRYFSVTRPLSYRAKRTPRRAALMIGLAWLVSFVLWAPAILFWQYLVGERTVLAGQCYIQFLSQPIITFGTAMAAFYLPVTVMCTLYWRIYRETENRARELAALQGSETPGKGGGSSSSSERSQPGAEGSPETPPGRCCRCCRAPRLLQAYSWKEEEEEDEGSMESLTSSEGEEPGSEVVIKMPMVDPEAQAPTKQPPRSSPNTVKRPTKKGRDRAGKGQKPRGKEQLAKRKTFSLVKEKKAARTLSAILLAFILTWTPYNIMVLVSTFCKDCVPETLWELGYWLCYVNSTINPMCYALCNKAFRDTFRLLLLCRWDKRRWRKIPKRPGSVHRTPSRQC
Outline: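 M1 FLIPR calcium mobilization run in agonist mode (compound added without the EC20 ACh used in PAM mode). Top concentration 10 μM. EC50 values are geometric means of at least three experiments.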

[6] = Thermodynamic solubility of the compound in FeSSIF at pH 6.3; settings: read-out: Therm_solubility
[7] = test system: Brain; experiment: Unbound brain concentration in amphetamine-induced hyperlocomotion C57BL/6 mouse at 3.2 mg/kg, sc measured after 1 hr by LC-MS/MS analysis; format: ADME, organism-based; settings: in vivo
Outline: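 Satellite group of C57BL/6 mice from the amphetamine-stimulated locomotor study, N = 2/dose at 0.32, 1 and 3.2 mg/kg. Dosed sc as a solution in 10/90 Cremophor/water. Unbound plasma and brain concentrations measured at T = 1 h.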

[8] = test system: Canis familiaris; experiment: Toxicity in dog assessed as convulsion at 15 mg/kg, po administered as single dose using spray dried dispersion formulation after 1.2 hrs; format: organism-based, Canis lupus familiaris; settings: in vivo; outline: as §1
[9] = Positive allosteric modulation of muscarinic acetylcholine receptor M1 in Hartley guinea pig ileum longitudinal muscle myenteric plexus assessed as increase in acetylcholine-induced tissue contraction after 10 mins in presence of donepezil; settings: Cavia porcellus
[10] = molecular target: T1, Muscarinic acetylcholine receptor M3; experiment: Positive allosteric modulation of human muscarinic acetylcholine receptor M3 expressed in CHO cells assessed as increase in acetylcholine-induced calcium mobilization up to 10 uM preincubated for 10 mins followed by acetylcholine addition by Fluo-8-AM dye based FLIPR assay; format: cell-based; outline: as §2
[11] = Ratio of AUC in dog brain to plasma at 0.5 mg/kg, po or 0.1 mg/kg, iv administered as single bolus dose; format: ADME, organism-based, Canis lupus familiaris; settings: read-out: Ratio AUC
Outline: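 Brain/plasma ratio computed from AUC of total drug in brain and total drug in plasma.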

[12] = test system: Mus musculus; experiment: In vivo agonist activity at muscarinic acetylcholine receptor M1 in C57BL/6 mouse assessed as unbound brain concentration required to show 2 fold increase in IP1 accumulation in striatum at 1 to 10 mg/kg, sc measured after 2 hrs; format: organism-based
Outline: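 Cb,u giving a 2-fold rise in striatal IP1 in C57BL/6 mice, estimated by interpolation of individual-mouse IP1 versus free brain exposure data.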

[13] = test system: Rattus norvegicus; experiment: Reversal of scopolamine-induced memory impairment in Wistar rat assessed as […] in hidden platform during 5 days training period at 0.32 to 3.2 mg/kg, sc administered 15 mins prior to test for 5 consecutive days followed by scopolamine challenge 30 mins prior to test by Morris water maze test; format: functional, organism-based
[14] = test system: Plasma; experiment: Unbound plasma concentration in scopolamine-induced memory impairment Wistar rat model at 1 mg/kg, sc measured after 1.25 hrs by LC-MS/MS analysis; format: ADME, organism-based; settings: in vivo
Outline: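 Rats from a satellite group of the scopolamine (0.32 mg/kg) Morris water maze study, N = 2/dose. Dosed sc as a solution in 20% hydroxypropyl β-cyclodextrin. Compound concentrations measured in plasma only at T = 1.25 h.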

[15] = test system: Rattus norvegicus; experiment: Toxicity in rat assessed as convulsions at 45 mg/kg, po administered as single dose after 1 to 6 hrs; format: organism-based; settings: in vivo
[16] = Oral bioavailability in rat at 2 mg/kg administered as single dose; format: ADME, organism-based; settings: in vivo
[17] = test system: Canis familiaris; experiment: Unbound Cmax in dog plasma at 15 mg/kg, po administered as single dose using spray dried dispersion formulation; format: ADME, organism-based, Canis lupus familiaris; settings: in vivo
[18] = molecular target: T2, Muscarinic acetylcholine receptor M1; experiment: Agonist activity at human muscarinic acetylcholine receptor M1 expressed in CHO cells at 30 uM by beta-arrestin recruitment assay relative to acetylcholine; format: cell-based
[19] = Intrinsic clearance in human liver microsomes; format: ADME, microsome; settings: read-out: CLH

Cc1cc2c(cc1Cc1ccc(-c3cocn3)cc1)C(=O)N([C@H]1CCOC[C@@H]1O)C2
Activity [1]: Toxic | EC50 [2]: > 10000 nM | fCmax [3]: 1070 nM | fAUC [4]: 3.37 µM·h | EC50 [5]: ≥ 5000 nM | solubility thermodynamic [6]: 39.7 µg/mL (≈ 98.2 µM) | Drug uptake(free) [7]: 32 nM | Activity [8]: Toxic | EC50 [9]: 46 nM | Activity [10]: Not Active | Kp [11]: 0.7 | Drug uptake(free) [12]: 22 nM | Activity [13]: Active | Cp(f) [14]: 66 nM | Activity [15]: Toxic | bioavailability [16]: 91% | fCmax [17]: 1067 nM | Activity [18]: 50% | CLint scaled [19]: < 8 mL/min/kg
